Reference: publication PMC11052883 (Clinical Pharmacokinetics, 2024)
pIC50: −log10 of the molar value. Several values for one entry are separate records, joined by “and”; a condition that tells them apart may be missing. Equal entries are not always repeated. Square brackets hold non-standard residues; d marks the D form. Peptide text beside a SMILES is read from it. * marks the point of attachment. Dolaproine = CO[C@@H]([C@@H]1CCCN1)[C@@H](C)C(=O)O; Dil = CC[C@H](C)[C@H](NC)[C@@H](CC(=O)O)OC; X1 = C[C@@H](N*)[C@@H](O)c1ccccc1; NMeV = CN[C@H](C(=O)O)C(C)C

Key:
BSEP = details: in vitro, clinically relevant concentrations; cited from earlier work
[1] = Population PK: effect of mild hepatic impairment on model-predicted exposures; type: in vivo, human; details: mild hepatic impairment compared with normal hepatic function
[2] = MMAE given as brentuximab vedotin; cited from earlier work
[3] = EV-201 clinical PK of ADC, TAb and free MMAE after enfortumab vedotin 1.25 mg/kg; type: in vivo, human; details: for AUCd0–14: cycle 1, dose 3, day 15, geometric mean (%CV)
[4] = target: human ether-a-go-go–related (hERG) channel (Homo sapiens, UniProt Q12809); assay: hERG channel inhibition, whole-cell voltage clamp; type: cell-based
human ether-a-go-go–related (hERG) channel, sequence (Q12809 whole entry): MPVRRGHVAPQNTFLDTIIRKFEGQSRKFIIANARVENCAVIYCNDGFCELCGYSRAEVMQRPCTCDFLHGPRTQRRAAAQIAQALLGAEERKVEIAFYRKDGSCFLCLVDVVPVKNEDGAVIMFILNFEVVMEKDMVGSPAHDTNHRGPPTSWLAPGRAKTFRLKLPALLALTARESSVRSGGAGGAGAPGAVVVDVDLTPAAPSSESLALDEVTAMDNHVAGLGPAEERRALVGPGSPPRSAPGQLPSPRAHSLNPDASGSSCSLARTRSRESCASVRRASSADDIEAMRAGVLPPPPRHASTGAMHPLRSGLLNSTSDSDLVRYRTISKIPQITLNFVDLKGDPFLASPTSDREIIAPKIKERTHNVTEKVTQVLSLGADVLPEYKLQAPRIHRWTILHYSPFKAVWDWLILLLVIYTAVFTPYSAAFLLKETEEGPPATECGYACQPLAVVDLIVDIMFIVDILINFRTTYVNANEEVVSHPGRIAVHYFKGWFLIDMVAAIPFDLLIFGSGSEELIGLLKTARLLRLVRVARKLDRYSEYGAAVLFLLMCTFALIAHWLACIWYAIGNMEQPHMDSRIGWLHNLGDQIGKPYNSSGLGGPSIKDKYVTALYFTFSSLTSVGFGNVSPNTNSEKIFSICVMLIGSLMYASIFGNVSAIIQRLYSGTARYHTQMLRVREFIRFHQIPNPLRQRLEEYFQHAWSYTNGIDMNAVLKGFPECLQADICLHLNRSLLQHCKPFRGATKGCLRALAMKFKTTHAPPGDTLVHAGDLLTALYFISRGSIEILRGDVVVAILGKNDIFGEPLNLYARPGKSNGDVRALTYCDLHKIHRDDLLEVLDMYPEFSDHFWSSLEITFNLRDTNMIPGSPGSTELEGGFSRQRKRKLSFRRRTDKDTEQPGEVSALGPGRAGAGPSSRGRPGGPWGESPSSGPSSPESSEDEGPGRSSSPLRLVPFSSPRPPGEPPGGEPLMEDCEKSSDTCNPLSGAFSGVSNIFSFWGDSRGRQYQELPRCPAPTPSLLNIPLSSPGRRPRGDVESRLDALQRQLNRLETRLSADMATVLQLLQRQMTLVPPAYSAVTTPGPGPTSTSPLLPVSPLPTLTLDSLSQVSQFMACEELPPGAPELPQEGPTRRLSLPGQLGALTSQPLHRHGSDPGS
In short: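 In vitro hERG current by conventional whole-cell voltage clamp, with MMAE (free payload) tested at concentrations up to 100 μM. Half-maximal inhibitory concentration is estimated from the concentration–inhibition data. The comparator is the mean estimated maximum unbound plasma MMAE concentration in patients after a third 1.25 mg/kg dose, using an unbound fraction of 0.32.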

[5] = system: cytochrome P450 (CYP) 3A4; details: background statement, no reference given; cited from earlier work
OATP1B3 = details: in vitro, cited from earlier work
BCRP = details: in vitro; cited from earlier work
OAT1 = details: in vitro, cited from earlier work
OCT1 = details: in vitro, clinically relevant concentrations; cited from earlier work
P-glycoprotein (P-gp) = details: in vitro, cited from earlier work
[6] = Population PK analysis of five clinical studies; type: in vivo, human; details: enfortumab vedotin 0.5–1.25 mg/kg
CYP3A = details: when administered as part of an ADC; cited from earlier work
plasma proteins [7] = details: 3H-MMAE, human plasma; cited from earlier work
QTcF interval [8] = details: cited from earlier work; for Cmax geometric mean: EV-102, after third dose, cycle 1 day 15, 1.25 mg/kg
OAT3 = details: in vitro, cited from earlier work
[9] = Population PK: model-predicted exposures by race/ethnicity; type: in vivo, human; details: for difference in exposure, lower in Asian patients: cycle 1 AUC0–28d and Cmax, Asian vs non-Asian; for geometric least square mean ratios of Cmax, AUC0–28d and Ctrough lower in Japanese than non-Japanese patients: population PK model-simulated
plasma proteins [10] = assay: MMAE protein binding in human plasma; type: in vitro ADME; details: used for unbound Cmax
MRP2 = details: in vitro, cited from earlier work
OATP1B1 = details: in vitro, cited from earlier work
QTcF interval [11] = assay: EV-102 concentration–QTcF analysis; type: in vivo, human; details: patients, third dose of enfortumab vedotin 1.25 mg/kg
OCT2 = details: in vitro, cited from earlier work
[12] = system: mUC and other Nectin-4–expressing malignant solid tumors; assay: EV-101 phase I dose-escalation; type: in vivo, human
[13] = system: locally advanced or metastatic urothelial carcinoma; assay: EV-201; type: in vivo, human; details: upper three ADC Cavg exposure quartiles
[14] = system: locally advanced or metastatic urothelial carcinoma; assay: EV-301 phase III: exposure–response for overall survival; type: in vivo, human; details: enfortumab vedotin range across ADC Cavg quartiles
[15] = Adverse events in pooled enfortumab vedotin 1.25 mg/kg safety group; type: in vivo, human; details: for patients with grade 3 or higher TRAEs / patients with serious TRAEs: 1.25 mg/kg safety analysis group; for patients with TRAE grade 3 or higher / patients with serious TRAE: 1.25 mg/kg
In short: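 Pooled integrated safety dataset (N = 680) from the clinical development program. Patients received monotherapy at 1.25 mg/kg (maximum 125 mg) as a 30-min IV infusion on days 1, 8 and 15 of each 28-day cycle until progression or unacceptable toxicity. Treatment-emergent and treatment-related AEs, including serious events, were tabulated by subgroups of concomitant inhibitor use.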

[16] = system: Nectin-4–expressing malignant solid tumors; assay: AGS-22M6E-11-1 phase I study; type: in vivo, human; details: for median t½: observed concentrations
In short: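 First-in-human study in which patients received an intravenous infusion every 3 weeks at 0.6 or 1.2 mg/kg. ADC is measured as antibody carrying any amount of conjugated MMAE. Median half-life is derived from observed ADC concentrations at each dose level. Safety, tolerability and clinical response are assessed per dose cohort.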

[17] = clinically relevant concentrations

CC[C@H](C)[C@@H]([C@@H](CC(=O)N1CCC[C@H]1[C@H](OC)[C@@H](C)C(=O)N[C@H](C)[C@@H](O)c1ccccc1)OC)N(C)C(=O)[C@@H](NC(=O)[C@@H](NC)C(C)C)C(C)C [MMAE, monomethyl auristatin E] (H-[NMeV]V[Dil][Dolaproine]-X1)
inhibitor of BSEP (BSEP): not an inhibitor | increase in AUC0–28d [1]: 37% | increase in Cmax [1]: 31% | share of excreted MMAE that was excreted in feces [2]: approximately 72% | total MMAE administered excreted in feces and urine [2]: approximately 24% | Mean Cmax ([3]; across cycles 1 and 2, enfortumab vedotin 1.25 mg/kg): 2.4 to 3.9 ng/mL | time to peak concentration ([3]; after dosing of enfortumab vedotin 1.25 mg/kg): 2 to 3 days | Cmax lower than that of ADC ([3]; enfortumab vedotin 1.25 mg/kg): more than 1000 fold | IC50 estimate relative to mean maximum unbound MMAE concentration ([4]; 100 μM vs 0.002 μM): approximately 50,000 fold | pIC50 ([4]; read-out: half maximal inhibitory concentration, concentrations up to 100 μM): < 4.00 | metabolizing enzyme [5]: primarily metabolized by cytochrome P450 (CYP) 3A4 | inhibitor of OATP1B3 (OATP1B3; [17]): not an inhibitor | substrate of OATP1B3 (OATP1B3): not a substrate | substrate of BCRP (BCRP): not a substrate | inhibitor of OAT1 (OAT1; [17]): not an inhibitor | substrate of OAT1 (OAT1): not a substrate | inhibitor of OCT1 (OCT1): not an inhibitor | inhibitor of P-gp (P-glycoprotein (P-gp); [17]): not an inhibitor | substrate of P-gp (P-glycoprotein (P-gp)): substrate | mean clearance [6]: 2.11 L/h | inhibitor or inducer of CYP3A (CYP3A): neither an inhibitor nor an inducer | bound to plasma proteins (plasma proteins [7]): 67.9–82.2% | Cmax geometric mean (QTcF interval [8]): 3.94 ng/mL | Predicted dQTcF interval (population mean change in QTcF), mean (SE in table) (QTcF interval [8]; at geometric mean Cmax, 1.25 mg/kg): -3.14 ms | inhibitor of OAT3 (OAT3; [17]): not an inhibitor | substrate of OAT3 (OAT3): not a substrate | difference in exposure, lower in Asian patients [9]: < 11% | geometric least square mean ratios of Cmax, AUC0–28d and Ctrough lower in Japanese than non-Japanese patients [9]: 2.7–11.6% | unbound fraction (plasma proteins [10]): 0.32 | inhibitor of MRP2 (MRP2; [17]): not an inhibitor | substrate of MRP2 (MRP2): not a substrate | inhibitor of OATP1B1 (OATP1B1; [17]): not an inhibitor | substrate of OATP1B1 (OATP1B1): not a substrate | mean estimate of maximum unbound MMAE concentration (QTcF interval [11]): 0.002 μM and 1.26 ng/mL | inhibitor of OCT2 (OCT2; [17]): not an inhibitor | substrate of OCT2 (OCT2): not a substrate

Enfortumab vedotin: fully human anti–Nectin-4 IgG1 kappa monoclonal antibody conjugated to MMAE via a protease-cleavable maleimidocaproyl valine–citrulline linker
maximum tolerated dose ([12]; EV-101, 0.5–1.25 mg/kg): not identified | confirmed objective response rate [ORR] ([12]; EV-101, 1.25-mg/kg dose level): 42.9% | AUCd0–14 ([3]; listed as ADC): 34.7 µg·days/mL | ORR (complete and partial responses) [13]: 55–64% | median OS [14]: 11.0–15.2 months | patients with grade 3 or higher TRAEs ([15]; mild CYP3A inhibitors): 51.1% | patients with serious TRAEs ([15]; mild CYP3A inhibitors): 20.7% | patients with grade 3 or higher TRAEs ([15]; moderate CYP3A inhibitors): 61.8% | patients with serious TRAEs ([15]; moderate CYP3A inhibitors): 28.7% | patients with grade 3 or higher TRAEs ([15]; not receiving CYP3A inhibitors): 41.5% | patients with serious TRAEs ([15]; not receiving CYP3A inhibitors): 14.4% | patients with TRAE grade 3 or higher ([15]; not receiving P-gp inhibitors): 33.3% | patients with serious TRAE ([15]; not receiving P-gp inhibitors): 10.0% | patients with TRAE grade 3 or higher ([15]; receiving P-gp inhibitors): 56.8% | patients with serious TRAE ([15]; receiving P-gp inhibitors): 24.3% | clinical response ([16]; 0.6 mg/kg and 1.2 mg/kg every 3 weeks): clinical response was not observed | median t½ ([16]; 1.2 mg/kg intravenous dose): 57.4 h | median t½ ([16]; 0.6-mg/kg dose): 39.6 h | mean clearance [6]: 0.11 L/h | QT prolongation (QTcF interval [8]; EV-102, 1.0 or 1.25 mg/kg): No clinically meaningful QT prolongation was observed | slope estimate, dQTcF vs concentration (QTcF interval [8]; EV-102, 1.0 or 1.25 mg/kg): 0.539 ms/(μg/mL) | Cmax geometric mean (QTcF interval [8]): 20100 ng/mL | difference in exposure, lower in Asian patients [9]: < 11% | geometric least square mean ratios of Cmax, AUC0–28d and Ctrough lower in Japanese than non-Japanese patients [9]: 2.7–11.6%

TAb: analyte: fully conjugated, partially conjugated, and unconjugated antibody after enfortumab vedotin administration
geometric mean ratio (GMR) of accumulation ([3]; after repeat enfortumab vedotin dosing): 1.1 | AUCd0–14 [3]: 98.1 µg·days/mL | average Ctrough, TAb relative to ADC ([3]; end of cycle 1): approximately 5.5 fold
